Measured values pooled from the literature.
Protocols differ between the studies behind these lines.
Effect on: cell growth or viability

C[C@H]1Oc2cc(cnc2N)-c2c(nn(C)c2C#N)CN(C)C(=O)c2ccc(F)cc21
IC50 (HD-MB03; 7 days): > 10000 nM

CC(C)C[C@H](NC(=O)[C@H](Cc1ccccc1)NC(=O)c1cnccn1)B(O)O
IC50 (NCI-H1563; ATP luminescence): 22 nM

CC(=O)OC[C@H]1O[C@@H]([S-])[C@H](OC(C)=O)[C@@H](OC(C)=O)[C@@H]1OC(C)=O.CCP(CC)CC.[Au+]
Kb (KB 3-1; WST-1): 100 nM

Cc1cc2c(cc1N1C(=O)c3cccc4c(CCCO)ccc(c34)C1=O)n(C)c(=O)n2C (racemic)
GI50 (SW-403; resazurin): > 10000 nM

CCC(=O)N1CCN(c2ccc(-n3c(=O)ccc4cnc5ccc(-c6cnc7ccccc7c6)cc5c43)cc2C(F)(F)F)CC1
IC50 (MB002; 7 days): 15.4 nM

CO[C@]1(C(=O)N[C@@H](C)c2ccc(-n3cc(F)cn3)nc2)CC[C@H](c2nc(C)cc(Nc3cc(C)[nH]n3)n2)CC1
GI50 (BT-474; ATP luminescence; 72 h): > 10000 nM

CC(=O)c1c(C)c2cnc(Nc3ccc(N4CCNCC4)cn3)nc2n(C2CCCC2)c1=O
IC50 (MB002; 7 days): 10.8 nM

CC(=O)Nc1cccc(-n2c(=O)n(C3CC3)c(=O)c3c(Nc4ccc(I)cc4F)n(C)c(=O)c(C)c32)c1
viability (Calu-6; resazurin; 0.1 µM, 72 h): 62.6%

CCCCCCCCCC(=O)N[C@@H](Cc1c[nH]c2ccccc12)C(=O)N[C@H](CC(N)=O)C(=O)N[C@@H](CC(=O)O)C(=O)N[C@@H]1C(=O)NCC(=O)N[C@@H](CCCN)C(=O)N[C@@H](CC(=O)O)C(=O)N[C@H](C)C(=O)N[C@@H](CC(=O)O)C(=O)NCC(=O)N[C@H](CO)C(=O)N[C@@H]([C@H](C)CC(=O)O)C(=O)N[C@@H](CC(=O)c2ccccc2N)C(=O)O[C@@H]1C
Kb (KB 3-1; WST-1): > 64000 nM

CC(=O)c1c(C)c2cnc(Nc3ccc(N4CCNCC4)cn3)nc2n(C2CCCC2)c1=O
GI50 (BT-474; resazurin): 200 nM

COc1cc(Nc2nccc(-c3cnn4nc(OC)ccc34)n2)cc(C(F)(F)F)c1
IC50 (SK-ES1; ATP luminescence): 190 nM

CCOc1cc(C(C)(C)C)ccc1C1=N[C@@](C)(c2ccc(Cl)cc2)[C@@](C)(c2ccc(Cl)cc2)N1C(=O)N1CCN(CCCS(C)(=O)=O)CC1
IC50 (MB002; 7 days): 99.4 nM

CC(=O)c1sc(=NN=C(C)c2c(O)c3ccccc3oc2=O)n(C)c1C
IC50 (human Skin fibroblast; MTT; 48 h): > 100000 nM
